Assay results published in ChEMBL document CHEMBL1131610, “3-Deoxy-D-myo-inositol 1-phosphate, 1-phosphonate, and ether lipid analogues as inhibitors of phosphatidylinositol-3-kinase signaling and cancer cell growth” (J Med Chem, 1998).

What was measured:
HT-29 = experiment: Inhibition of HT-29 colon carcinoma cell proliferation after continuous 7-day exposure; format: functional, cell-based; details: Homo sapiens, HT-29, 168 h
In short: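 HT-29 colon carcinoma cells were grown as colonies in soft agarose with continuous 7-day drug exposure, and inhibition of colony formation was scored.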

Mus musculus [1] = experiment: In vivo antitumor activity in mice implanted with human colon adenocarcinoma cells at a dose of 100 mg/kg (qd 4-7), injected intraperitoneally and evaluated for tumor volume on day 10; format: functional; details: route intraperitoneal
In short: (§1)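 scid mice were implanted subcutaneously with 10⁷ HT-29 human colon adenocarcinoma cells, 8 mice per group. Beginning 4 days after inoculation, each mouse got 4 daily intraperitoneal injections (days 4–7) of compound suspended in 3% EtOH, 3% Tween 20, 0.9% NaCl. Tumor volume was measured with calipers on day 10 and reported as mean with SE. T/C (%) is treated versus control volume, and significance was tested by Student's test.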

Mus musculus [2] = experiment: In vivo antitumor activity in mice implanted with human colon adenocarcinoma cells at a dose of 150 mg/kg (qd 4-7), injected intraperitoneally and evaluated for tumor volume on day 10; format: functional; details: route intraperitoneal; in short: as §1
Mus musculus [3] = experiment: In vivo antitumor activity in mice implanted with human colon adenocarcinoma cells at a dose of 50 mg/kg (qd 4-7), injected intraperitoneally and evaluated for tumor volume on day 10; format: functional; details: route intraperitoneal; in short: as §1
Mus musculus [4] = experiment: In vivo antitumor activity in mice implanted subcutaneously with 10^7 HT-29 human colon adenocarcinoma cells at a dose of 100 mg/kg (qd 4-7), injected intraperitoneally and evaluated for %T/C; format: functional; in short: as §1
Mus musculus [5] = experiment: In vivo antitumor activity in mice implanted subcutaneously with 10^7 HT-29 human colon adenocarcinoma cells at a dose of 50 mg/kg (qd 4-7), injected intraperitoneally and evaluated for %T/C.; format: functional; in short: as §1
Mus musculus [6] = experiment: In vivo antitumor activity in mice implanted with human colon adenocarcinoma cells at a dose of 150 mg/kg (qd 4-7), injected intraperitoneally and evaluated for %T/C; format: functional; details: route intraperitoneal; in short: as §1
[7] = Inhibition of bovine brain Phosphatidylinositol 3-kinase; parameters: species or system Bos taurus
Mus musculus [8] = experiment: In vivo antitumor activity in mice implanted subcutaneously with HT-29 human colon adenocarcinoma cells at a dose of 250 mg/kg (qd 4-7), injected intraperitoneally and evaluated for %T/C; format: functional; in short: as §1
Mus musculus [9] = experiment: In vivo antitumor activity in mice implanted with human colon adenocarcinoma cells at a dose of 250 mg/kg (qd 4-7), injected intraperitoneally and evaluated for tumor volume on day 10; format: functional; details: route intraperitoneal; in short: as §1
[10] = In vivo antitumor activity in mice implanted with human colon adenocarcinoma cells at a dose of 500 mg/kg (qd 4-7), injected intraperitoneally and evaluated for tumor volume on day 10; Lethal; format: organism-based; parameters: dose 500 mg/kg, route intraperitoneal; details: mouse, ip
[11] = Inhibition of bovine brain Phosphatidylinositol 3-kinase (inactive); parameters: species or system Bos taurus
[12] = test system: Phosphoinositide specific phospholipase C (Bos taurus); experiment: In vitro inhibitory activity against bovine Phosphoinositide specific phospholipase C (PI-PLC); N/A= not active, with <20% inhibition at 100 uM

CCCCCCCCCCCCCCCCCCOC[C@H](COP(=O)(O)O[C@H]1[C@@H](O)[C@@H](O)[C@H](O)C[C@H]1O)OC
IC50 (HT-29): 2.1 µM | Tumor volume (Mus musculus [1]): 0.32 cm*3 | Tumor volume (Mus musculus [2]): 0.09 cm*3 | Tumor volume (Mus musculus [3]): 0.28 cm*3 | T/C (Mus musculus [4]): 118% | T/C (Mus musculus [5]): 103.7% | T/C (Mus musculus [6]): 33.3% | IC50 [7]: 2.5 µM

CCCCCCCCCCCCCCCC(=O)OC[C@H](COP(=O)(O)O[C@H]1[C@@H](O)[C@@H](O)[C@H](O)C[C@H]1O)OC(=O)CCCCCCCCCCCCCCC
IC50 (HT-29): 35 µM | T/C (Mus musculus [8]): 111.1% | Tumor volume (Mus musculus [9]): 0.3 cm*3 | IC50 [7]: > 250 µM | Tumor volume [10]: Lethal

CCCCCCCCCCCCCCCC(=O)OC[C@H](CCP(=O)(O)O[C@H]1[C@@H](O)[C@@H](O)[C@H](O)C[C@H]1O)OC(=O)CCCCCCCCCCCCCCC
IC50 (HT-29): 10 µM | IC50 [11]: Not Active | IC50 [12]: Not Active

CCCCCCCCCCCCCCCC(=O)OC[C@H](COP(=O)(O)O[C@@H]1[C@H](O)[C@@H](F)[C@@H](O)[C@H](O)[C@@H]1O)OC(=O)CCCCCCCCCCCCCCC
IC50 (HT-29): 37 µM | IC50 [7]: 30 µM

CCCCCCCCCCCCCCCCCCOC[C@H](CCP(=O)(O)O[C@H]1[C@@H](O)[C@@H](O)[C@H](O)C[C@H]1O)OC
IC50 (HT-29): 45 µM | IC50 [7]: 5.3 µM
